Source: ChEMBL document CHEMBL1142894, “Preparation of 5-aryl-3-alkylthio-l,2,4-triazoles and corresponding sulfones with antiinflammatory-analgesic activity” (Bioorg Med Chem, 2007)

Key:
Type in all cases: functional
Mus musculus [1] = test: Inhibition of carrageenan-induced paw edema in Swiss albino mouse at 10 mg/kg, po after 360 mins relative to control; conditions: 6 h
Procedure, shortened: (§1)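 Oral dosing in 0.5% CMC; vehicle to controls. Then carrageenan (0.5 mg/25 ll, freshly suspended in 154 mM saline) injected into the right hind paw subplantar tissue; saline into the left paw. Right-left footpad thickness difference measured by dial gauge calliper every 90 min over 6 h. Inhibition % is relative to vehicle control. n = 6; mean ± SEM.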

Mus musculus [2] = test: Inhibition of carrageenan-induced paw edema in Swiss albino mouse at 10 mg/kg, po after 180 mins relative to control; conditions: 3 h; procedure, shortened: as §1
Mus musculus [3] = test: Antiinflammatory activity against carrageenan-induced paw edema in Swiss albino mouse assessed as swelling thickness at 100 mg/kg, po after 180 mins; procedure, shortened: as §1
Mus musculus [4] = test: Antiinflammatory activity against carrageenan-induced paw edema in Swiss albino mouse assessed as swelling thickness at 100 mg/kg, po after 270 mins; procedure, shortened: as §1
Mus musculus [5] = test: Inhibition of carrageenan-induced paw edema in Swiss albino mouse at 100 mg/kg, po after 270 mins relative to control; conditions: 4.5 h; procedure, shortened: as §1
Mus musculus [6] = test: Inhibition of carrageenan-induced paw edema in Swiss albino mouse at 10 mg/kg, po after 270 mins relative to control; conditions: 4.5 h; procedure, shortened: as §1
Mus musculus [7] = test: Inhibition of carrageenan-induced paw edema in Swiss albino mouse at 100 mg/kg, po after 360 mins relative to control; conditions: 6 h; procedure, shortened: as §1
Mus musculus [8] = test: Inhibition of carrageenan-induced paw edema in Swiss albino mouse at 100 mg/kg, po after 180 mins relative to control; conditions: 3 h; procedure, shortened: as §1
Mus musculus [9] = test: Antiinflammatory activity against carrageenan-induced paw edema in Swiss albino mouse assessed as swelling thickness at 100 mg/kg, po after 90 mins; procedure, shortened: as §1
Mus musculus [10] = test: Antiinflammatory activity against carrageenan-induced paw edema in Swiss albino mouse assessed as swelling thickness at 10 mg/kg, po after 90 mins; procedure, shortened: as §1
Mus musculus [11] = test: Antiinflammatory activity against carrageenan-induced paw edema in Swiss albino mouse assessed as swelling thickness at 10 mg/kg, po after 360 mins; procedure, shortened: as §1
Mus musculus [12] = test: Inhibition of carrageenan-induced paw edema in Swiss albino mouse at 100 mg/kg, po after 90 mins relative to control; conditions: 1.5 h; procedure, shortened: as §1
Mus musculus [13] = test: Antiinflammatory activity against carrageenan-induced paw edema in Swiss albino mouse assessed as swelling thickness at 10 mg/kg, po after 180 mins; procedure, shortened: as §1
Mus musculus [14] = test: Antiinflammatory activity against carrageenan-induced paw edema in Swiss albino mouse assessed as swelling thickness at 10 mg/kg, po after 270 mins; procedure, shortened: as §1
Mus musculus [15] = test: Inhibition of carrageenan-induced paw edema in Swiss albino mouse at 10 mg/kg, po after 90 mins relative to control; conditions: 1.5 h; procedure, shortened: as §1
Mus musculus [16] = test: Antiinflammatory activity against carrageenan-induced paw edema in Swiss albino mouse assessed as swelling thickness at 100 mg/kg, po after 360 mins; procedure, shortened: as §1

SMILES: COc1ccc2c(c1)c(CC(=O)O)c(C)n2C(=O)c1ccc(Cl)cc1 [INDOMETHACIN]
- inhibition in vivo at 10 mg/kg (Mus musculus [1]): 44.2%
- inhibition in vivo at 10 mg/kg (Mus musculus [2]): 34.2%
- Activity (Mus musculus [3]): 34.8 10^-2mm
- Activity (Mus musculus [4]): 36.5 10^-2mm
- inhibition in vivo at 100 mg/kg (Mus musculus [5]): 37.9%
- inhibition in vivo at 10 mg/kg (Mus musculus [6]): 42.1%
- inhibition in vivo at 100 mg/kg (Mus musculus [7]): 42.3%
- inhibition in vivo at 100 mg/kg (Mus musculus [8]): 32.4%
- Activity (Mus musculus [9]): 31.9 10^-2mm
- Activity (Mus musculus [10]): 34.5 10^-2mm
- Activity (Mus musculus [11]): 40.2 10^-2mm
- inhibition in vivo at 100 mg/kg (Mus musculus [12]): 28.8%
- Activity (Mus musculus [13]): 39.1 10^-2mm
- Activity (Mus musculus [14]): 37.5 10^-2mm
- inhibition in vivo at 10 mg/kg (Mus musculus [15]): 35.2%
- Activity (Mus musculus [16]): 39.7 10^-2mm
